Experimental data gathered from unrelated publications.
Lines come from different studies, so protocols differ.
Target: Dual specificity tyrosine-phosphorylation-regulated kinase 1B (DYRK1B, Homo sapiens, UniProt Q9Y463)
Observed: enzyme activity
Mode: inhibitor

Nc1ncnc2occ(-c3ccc(NC(=O)Nc4cc(C(F)(F)F)ccc4F)cc3)c12 — remaining activity (20 µM): 80%
COc1cc(Cl)c(C(=O)N[C@@H](CN[C@H]2CC[C@@H](N)CC2)Cc2ccc(C#N)cc2)cc1-c1ccc(CN[C@H](C)c2ccc(C)cc2)o1 — remaining activity (1 µM): 101%
O=C(O)c1ccc2c(c1)nc(Nc1ccc(Cl)cc1)c1ccncc12 — remaining activity (radiometric; 1 µM): 65%
CC(C)(O)[C@H]1CC[C@H](Nc2ccc3ncc(-c4cccc(C(F)(F)F)c4)n3n2)CC1 — remaining activity (1 µM): 15.3%
O=C(Nc1cnn(-c2csc(C(=O)NC3COC3)c2)c1)Nc1c(F)cccc1Cl — remaining activity (5 µM): 82.8%
O=C(O)c1ccc2c(c1)nc(NCCc1ccccc1)c1ccncc12 — remaining activity (radiometric; 1 µM): 114%
O=C(Nc1cnn(-c2csc(C(=O)NC3COC3)c2)c1)Nc1ccccc1Cl — remaining activity (5 µM): 87%
Cc1cnc(NC2CCOCC2)nc1-n1cnc(C(=O)NC(CN)c2cc(F)cc(Cl)c2)c1 (centres unmarked) — remaining activity (radiometric; 1 µM): 80%
